This note sets out measurements from ChEMBL document CHEMBL4622835, “A novel potent metal-binding NDM-1 inhibitor was identified by fragment virtual, SPR and NMR screening” (Bioorg Med Chem, 2020).

A short description of test [1]: Inhibition of bacteria NMD-1.
For test [2], the system named is Klebsiella pneumoniae. The experiment in a line: Synergistic antibacterial activity against Klebsiella pneumoniae ATCC BAA-2470 cells expressing NDM-1 incubated for 20 to 24 hrs presence of meropenem by broth dilution method (Rvb >64 ug/ml). Type of test: functional. The method, boiled down: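 Broth microdilution in Mueller-Hinton broth, final inoculum about 5 × 10^5 CFU/mL. Test compound fixed at 100 µg/mL final (from 20 mg/mL DMSO stock). Meropenem in two-fold dilutions, 64 to 0.0625 µg/mL final. Plates held 20–24 h at 37 °C. MIC is the lowest meropenem concentration with no visible growth.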
Background: Broth dilution looks for growth in wells or tubes with falling amounts of substance.

The nature of test [3]: Binding affinity to recombinant bacteria NDM-1 (I31 to K268 residues)expressed in Escherichia coli BL21 (DE3) cells by SPR assay. The essentials:
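Tag-free NDM-1 at 50 µg/ml in pH 5.0 sodium acetate, amine-coupled to a CM7 chip (>8,000 RU). Biacore T200, 25 °C, 30 µL/min. Running buffer 10 mM Hepes pH 7.5, 150 mM NaCl, 100 µM ZnCl2, 2% DMSO (EDTA-2Na run without DMSO). Eight two-fold dilutions per compound. KD from a steady-state 1:1 fit, at least three runs.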
In general terms: SPR reads the build-up and loss of mass on a sensor chip optically.

Test [4] is described as follows: Inhibition of recombinant bacteria NDM-1 (I31 to K268 residues) expressed in Escherichia coli BL21 (DE3) cells incubated for 20 mins using meropenem as substrate. The method, boiled down: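 NDM-1 (12 nM) preincubated with inhibitor for 20 min at room temperature, then meropenem (100 µM) added. Final buffer 50 mM hepes pH 7.24 with 2% DMSO. Absorbance read at 300 nm at 30 °C. Duplicate wells, three repeats. IC50 taken from percent loss of activity against inhibitor concentration; L-captopril as positive control.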

The nature of test [5]: Binding affinity to recombinant bacteria 15N labeled His-6-tagged NDM-1 (36 to 270 residues) expressed in Escherichia coli BL21 (DE3) cells by NMR analysis. The method, boiled down:
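15N-labelled NDM-1 (0.11 mM or 0.165 mM) in 50 mM HEPES, 200 mM NaCl, pH 7.5, titrated with inhibitor from DMSO stock (20 mM or 50 mM). 1H-15N HSQC spectra recorded at 800 MHz, 298 K and 293 K. NDM-1:inhibitor mole ratios ran 1:0 to 1:15. Both di-Zn and apo (EDTA-stripped) forms were used; after the apo titrations, 2 equiv Zn2+ added.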

By IC50 is commonly meant the concentration that inhibits the measured activity by half. Broadly, the MIC is the least concentration at which growth counts as inhibited. As a reminder, the Kd is the equilibrium constant for the complex coming apart.

Regarding `O=c1c2ccccc2[se]n1-c1ccccc1` [EBSELEN], in test [1], the IC50 came to 0.38 µM.

In the case of `CC/C(=N\Nc1cccnc1)C(=O)O.Cl`, the MIC in test [2] was above 64 µg/mL. Also, the Kd in test [3] is above 1000 µM.

As to `CC(C)(C)/C(=N\Nc1cccnc1)C(=O)O.Cl`, the MIC in test [2] is above 64 µg/mL. In test [3], the Kd was above 1000 µM.

On to `CC(C)(C)/C(=N\Nc1cccc2ccccc12)C(=O)O`, for which the MIC in test [2] was above 64 µg/mL. In addition, in test [3], the Kd was 307 µM. Moreover, the IC50 in test [4] was found to be 94.6 µM.

In test [1], `NCc1ccc(C(=O)N[C@H]2Cc3cccc(C(=O)O)c3O[B-]2(O)O)cc1` yielded an IC50 of 0.029 µM.

Take `CCC/C(=N\Nc1ccccc1)C(=O)O`: the minimal inhibitory concentration (MIC) in test [2] is above 64 µg/mL. The Kd in test [3] turned out to be 188 µM.

Consider `O=C(O)CNC(=O)C(CS)Cc1ccccc1` (configuration not stated) [THIORPHAN], for which the midpoint of inhibition in test [1], the IC50, lay at 1.8 µM.

As to `CCC/C(=N\Nc1cccc2cccnc12)C(=O)O.Cl`, the MIC in test [2] was above 64 µg/mL. For the same compound, the Kd in test [3] was found to be 221 µM. The IC50 in test [4] turned out to be 82.3 µM.

For `CC(C)(C)/C(=N\Nc1ccccc1)C(=O)O`, the MIC in test [2] is above 64 µg/mL. Besides, the Kd in test [3] was 438 µM.

`O=C([O-])CN(CCN(CC(=O)[O-])CC(=O)O)CC(=O)O.[Na+].[Na+]` [EDETATE DISODIUM ANHYDROUS]: in test [3], the Kd was above 1000 µM. In addition, the IC50 in test [4] stood at 17.2 µM.

Consider `C[C@H](CS)C(=O)N1CCC[C@H]1C(=O)O` [CAPTOPRIL], for which the dissociation constant (Kd) in test [3] lay in the range of 12 to 14.1 µM. In test [4], the IC50 was determined as 390 µM.

Regarding `C/C(=N\Nc1cccc2ccccc12)C(=O)O`, the MIC in test [2] is above 64 µg/mL. Moreover, in test [3], the dissociation constant Kd was 255 µM. Besides, the 50% inhibitory concentration (IC50) in test [4] was found to be 389 µM.

Regarding `C/C(=N\Nc1cccc2cccnc12)C(=O)O.Cl`, the MIC in test [2] is above 64 µg/mL. The Kd in test [3] is 219 to 290 µM; in test [5], 620 µM. Further, the IC50 in test [4] amounted to 124 µM.

Take `C/C(=N\Nc1cccnc1)C(=O)O.Cl`: the MIC in test [2] was above 64 µg/mL. Also, the Kd in test [3] is above 1000 µM.

Consider `N[C@@H](CN[C@@H](CN[C@@H](CC(=O)O)C(=O)O)C(=O)O)C(=O)O`, for which the midpoint of inhibition in test [1], the IC50, lay at 7 µM.

Take `C/C(=N\Nc1ccccc1)C(=O)O`: in test [2], the MIC is above 64 µg/mL. The Kd in test [3] is 168 µM.

Compound `NCCN[C@H]1CC[C@H](CC(=O)N[C@H]2Cc3cccc(C(=O)O)c3OB2O)CC1` showed an IC50 in test [1] of 0.01 µM.

For the compound `O=C(O)[C@@H]1CS[C@H]2CS[C@H](CS)N21`, the IC50 in test [1] amounted to 23 µM.

Consider `CC/C(=N\Nc1cccc2cccnc12)C(=O)O.Cl`, for which, in test [2], the MIC turned out to be 64 µg/mL. Also, the Kd in test [3] was found to be 275 µM. In addition, the IC50 in test [4] was found to be 68.2 µM.

As to `CC(C)(C)/C(=N\Nc1cccc2cccnc12)C(=O)O.Cl`, the MIC in test [2] came to 64 µg/mL. In addition, the equilibrium dissociation constant (Kd) in test [3] came out at 435 µM. Also, the IC50 in test [4] is above 500 µM.

Consider `CC/C(=N\Nc1cccc2ccccc12)C(=O)O`, for which, in test [2], the minimum inhibitory concentration (MIC) was above 64 µg/mL. The Kd in test [3] was determined as 449 µM. The half-maximal inhibitory concentration (IC50) in test [4] turned out to be 28.1 µM.

With `C[C@@H](O)[C@H]1C(=O)N2C(C(=O)O)=C(S[C@@H]3CN[C@H](C(=O)N(C)C)C3)[C@H](C)[C@H]12` [MEROPENEM], in test [3], the Kd came to 75 µM.

With `CCC/C(=N\Nc1cccnc1)C(=O)O.Cl`, in test [2], the MIC was above 64 µg/mL. Further, the Kd in test [3] was 703 µM.

In the case of `CCC/C(=N\Nc1cccc2ccccc12)C(=O)O`, the MIC in test [2] is 32 µg/mL. Besides, the Kd in test [3] was above 1000 µM. For the same compound, the IC50 in test [4] is above 500 µM.

Regarding `CC/C(=N\Nc1ccccc1)C(=O)O`, the MIC in test [2] was above 64 µg/mL. Besides, in test [3], the equilibrium dissociation constant (Kd) is 191 µM.
